Broadly, the inhibition is the change of the read-out against control, counted positive when it falls. One may read the IC50 as the concentration needed to halve the response being measured. A higher IC50 goes with lower potency. What is called CC50 is the concentration that lowers cell viability or growth by half.

Data set [1] has as its system Leishmania donovani. Briefly: Antiamastigote activity against Leishmania donovani MHOM/IN/80/Dd8 amastigotes infected in mouse macrophage at 40 uM after 72 hrs by luciferase reporter gene assay. The format is functional, organism-based. On the technique in general: Reporter assays use an easily measured gene product as a stand-in for the process of interest.
Data set [2] deals with Leishmania donovani. Nature of the data set: Antipromastigote activity against Leishmania donovani MHOM/IN/80/Dd8 promastigotes assessed as luciferase activity of viable cells at 20 uM after 72 hrs by luminometry. Particulars: MHOM/IN/80/Dd8, 72 h. The class given is functional. Put shortly:
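Late-log luciferase-transfected promastigotes were seeded at 5 × 10⁵ per well in medium 199 with parallel DMSO dilutions as controls. After incubation, a suspension aliquot was mixed 1:1 with Steady Glo reagent and luminescence read as RLU. Percentage inhibition = (N − n) × 100/N, where N is mean control RLU and n is mean treated RLU.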

Data set [3] can be described thus: Selectivity index, ratio of CC50 for mouse J774A.1 cells to IC50 for Leishmania donovani MHOM/IN/80/Dd8 amastigotes. The format is functional.
For data set [4], the system named is Leishmania donovani. Nature of the data set: Antiamastigote activity against Leishmania donovani MHOM/IN/80/Dd8 amastigotes infected in mouse macrophage after 72 hrs by luciferase reporter gene assay. The class given is functional, organism-based. The settings on record: MHOM/IN/80/Dd8, 72 h. Put shortly:
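Mouse J-774A.1 macrophages were seeded at 4 × 10⁴ cells/well in RPMI-1640 with 10% foetal calf serum, 37 °C, CO₂, for 24 h. They were then infected with stationary-phase luciferase-expressing promastigotes at 4 × 10⁵/well. Compounds were added in dilutions starting from 40 and incubated 72 h at 37 °C. Medium was replaced by PBS plus Steady Glo, luminescence read as RLU, and IC50 fitted by four-parameter Hill regression.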

The nature of data set [5]: Cytotoxicity against mouse J774A1 cells assessed as cell viability after 72 hrs by MTT assay. The class given is cell-based, J774.A1.

Activity calls are given as the source filed them. The calls are words filed in the database; no cut-off is given here.

`Clc1ccc(Cl)c(COC(CCn2cncn2)c2cccs2)c1` (centres undefined): the inhibition entry in data set [1] is “inactive”. Besides, the inhibition at 20 µM in data set [2] worked out at 97.3%.
On to `Fc1ccc(F)c(COC(CCn2ccnc2)c2cccs2)c1` (centres undefined), for which the “Selectivity Index” value in data set [3] stood at 2.05. This compound registered an IC50 in data set [4] of 7.35 µM. Besides, the CC50 at 72 h in data set [5] was determined as 15.1 µM. Moreover, the inhibition at 20 µM in data set [2] is 86.8%.
On the same counts, the results for `CCCCCCCCCCCCCCCCOP(=O)([O-])OCC[N+](C)(C)C` [MILTEFOSINE] are 0.24, 13.4 µM, 3.23 µM and 99.9%.
Consider `Fc1ccc(F)c(COC(CCn2cncn2)c2cccs2)c1` (centres undefined), for which the inhibition result in data set [1] was “inactive”. For the same compound, the inhibition at 20 µM in data set [2] was found to be 94.8%.
Consider `Fc1ccc(COC(CCn2cncn2)c2cccs2)c(F)c1` (centres undefined), for which the inhibition result in data set [1] was “inactive”. For the same compound, in data set [2], the inhibition at 20 µM came out at 92%.
On to `Clc1cccc(COC(CCn2ccnc2)c2cccs2)c1` (centres undefined), for which, in data set [3], the “Selectivity Index” value is reported as 8.93. In data set [4], this compound had an IC50 of 5.14 µM. Moreover, the CC50 at 72 h in data set [5] is 46 µM. Besides, in data set [2], the inhibition at 20 µM is 100%.
Turning to `Fc1ccc(F)c(COC(CCn2cncn2)c2ccco2)c1` (centres undefined), in data set [1], the inhibition result is “inactive”. Also, the inhibition at 20 µM in data set [2] is 98.5%.
For the compound `Clc1ccc(COC(Cn2ccnc2)c2ccc(Cl)cc2Cl)c(Cl)c1` (centres undefined) [MICONAZOLE], the “Selectivity Index” value in data set [3] worked out at 1.66. This compound also came in with an IC50 in data set [4] of 6 µM. For the same compound, in data set [5], the CC50 at 72 h was 9.93 µM. Further, the inhibition at 20 µM in data set [2] came to 100%.
In the same order, the values of `Fc1ccc(COC(CCn2ccnc2)c2ccco2)c(F)c1` (centres undefined) are 6.86, 4.2 µM, 28.8 µM and 95.5%.
On to `Clc1ccc(COC(CCn2cncn2)c2ccco2)c(Cl)c1` (centres undefined), for which the inhibition entry in data set [1] is “inactive”. The inhibition at 20 µM in data set [2] stood at 97.8%.
In the same order, the values of `Clc1ccc(COC(CCn2cncn2)c2cccs2)c(Cl)c1` (centres undefined) are “inactive” and 97.1%.
`Clc1ccc(COC(CCn2ccnc2)c2ccco2)c(Cl)c1` (centres undefined): the “Selectivity Index” value in data set [3] came to 10.9. In data set [4], this compound registered an IC50 of 5.15 µM. Moreover, in data set [5], the CC50 at 72 h was 56.2 µM. Besides, the inhibition at 20 µM in data set [2] is 91.8%.
Take `Clc1ccc(Cl)c(COC(CCn2ccnc2)c2cccs2)c1` (centres undefined): the “Selectivity Index” value in data set [3] is 2.66. Further, in data set [4], the midpoint of inhibition, the IC50, lay at 6.75 µM. Moreover, the CC50 at 72 h in data set [5] was found to be 18 µM. Besides, the inhibition at 20 µM in data set [2] amounted to 85.9%.
In the same order, the values of `Clc1ccc(Cl)c(COC(CCn2ccnc2)c2ccco2)c1` (centres undefined) are 7.15, 4.03 µM, 37.6 µM and 96%.
In the same order, the values of `Clc1cccc(COC(CCn2cncn2)c2cccs2)c1` (centres undefined) are 1.93, 8.04 µM, 15.6 µM and 80.6%.
In the same order, the values of `Fc1ccc(COC(CCn2ccnc2)c2cccs2)c(F)c1` (centres undefined) are 4.4, 7.81 µM, 34.4 µM and 90.6%.
`Fc1ccc(F)c(COC(CCn2ccnc2)c2ccco2)c1` (centres undefined): the “Selectivity Index” value in data set [3] is 5.77. This compound also registered an IC50 in data set [4] of 5.35 µM. For the same compound, in data set [5], the CC50 at 72 h stood at 30.9 µM. Besides, the inhibition at 20 µM in data set [2] amounted to 99%.
Consider `Clc1cccc(COC(CCn2ccnc2)c2ccco2)c1` (centres undefined), for which the “Selectivity Index” value in data set [3] came to 19.8. Besides, half-maximal inhibition in data set [4] (IC50) required 3.04 µM. The CC50 at 72 h in data set [5] worked out at 60.2 µM. Besides, the inhibition at 20 µM in data set [2] was 100%.
In the same order, the values of `Clc1ccc(Cl)c(COC(CCn2cncn2)c2ccco2)c1` (centres undefined) are 3.08, 9.39 µM, 28.9 µM and 94.5%.
Take `Fc1ccc(COC(CCn2cncn2)c2ccco2)c(F)c1` (centres undefined): the inhibition result in data set [1] is “inactive”. The inhibition at 20 µM in data set [2] came out at 90.5%.
On to `Clc1cccc(COC(CCn2cncn2)c2ccco2)c1` (centres undefined), for which the “Selectivity Index” value in data set [3] came to 3.17. In data set [4], the IC50 was 7.36 µM. The CC50 at 72 h in data set [5] is 18.6 µM. In data set [2], the inhibition at 20 µM came out at 97.5%.
On the same counts, the results for `Clc1ccc(COC(CCn2ccnc2)c2cccs2)c(Cl)c1` (centres undefined) are 5.65, 5.26 µM, 29.7 µM and 87.8%.

Source of the values: ChEMBL document CHEMBL1772980, “Synthesis and evaluation of new furanyl and thiophenyl azoles as antileishmanial agents” (Eur J Med Chem, 2011).
